{"source": "ChEMBL document CHEMBL4304739", "about": "“Discovery of 3-(Indol-5-yl)-indazole Derivatives as Novel Myeloid Differentiation Protein 2/Toll-like Receptor 4 Antagonists for Treatment of Acute Lung Injury” (J Med Chem, 2019)", "key": {"Toll-like receptor 4": {"target": "Toll-like receptor 4 (Homo sapiens, UniProt O00206)", "sequence (O00206 whole entry)": "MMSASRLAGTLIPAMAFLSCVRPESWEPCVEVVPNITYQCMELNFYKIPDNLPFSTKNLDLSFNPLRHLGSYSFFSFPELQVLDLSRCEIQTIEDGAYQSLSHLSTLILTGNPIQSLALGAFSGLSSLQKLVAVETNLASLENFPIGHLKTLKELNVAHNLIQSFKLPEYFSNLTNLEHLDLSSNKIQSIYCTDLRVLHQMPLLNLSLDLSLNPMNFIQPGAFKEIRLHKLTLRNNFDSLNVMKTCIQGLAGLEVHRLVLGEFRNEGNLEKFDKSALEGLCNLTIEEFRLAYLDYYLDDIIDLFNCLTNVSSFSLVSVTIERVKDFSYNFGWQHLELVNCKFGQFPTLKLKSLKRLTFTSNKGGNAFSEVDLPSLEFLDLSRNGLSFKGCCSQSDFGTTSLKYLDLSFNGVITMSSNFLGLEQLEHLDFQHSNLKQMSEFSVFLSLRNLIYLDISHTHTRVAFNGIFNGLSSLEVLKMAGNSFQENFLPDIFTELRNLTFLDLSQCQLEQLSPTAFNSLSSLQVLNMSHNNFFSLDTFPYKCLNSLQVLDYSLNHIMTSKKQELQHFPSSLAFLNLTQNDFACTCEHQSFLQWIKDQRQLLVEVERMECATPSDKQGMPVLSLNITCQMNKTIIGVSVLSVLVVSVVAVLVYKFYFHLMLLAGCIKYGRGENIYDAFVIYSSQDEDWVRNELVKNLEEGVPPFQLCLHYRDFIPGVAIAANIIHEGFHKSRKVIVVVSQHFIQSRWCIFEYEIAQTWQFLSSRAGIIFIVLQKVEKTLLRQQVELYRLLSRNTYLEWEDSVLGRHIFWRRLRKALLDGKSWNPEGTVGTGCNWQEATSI", "assay": "Inhibition of HA-tagged/FLAG-tagged TLR4 (unknown origin) homodimerization expressed in HEK293T cells by co-immunoprecipitation method", "assay_type": "cell-based", "method_in_brief": "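HEK293T cells co-transfected with HA- and Flag-tagged TLR4 plasmids. Compound at various concentrations or vehicle added 6 h after transfection. Lysates immunoprecipitated with protein A/G agarose and detected by immunoblot with anti-HA and anti-Flag antibodies.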"}, "[1]": {"tested_on": "Tyrosine-protein kinase ABL1 (Homo sapiens), P00519 [T315I]", "assay": "Inhibition of human phosphorylated ABL1 T315I mutant (S229 to K512 residues) expressed in mammalian expression system at 1 uM by Kinomescan method", "method_in_brief": "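KINOMEscan competition binding screen at 1 μM compound. Results reported as % of control = (test − positive control)/(DMSO negative control − positive control) × 100, where lower values mean stronger hits.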"}, "[2]": {"target": "Casein kinase I isoform gamma-1 (Homo sapiens) (UniProt Q9HCP0)", "sequence (Q9HCP0 whole entry, looked up, the tested form may be a part, canonical isoform)": "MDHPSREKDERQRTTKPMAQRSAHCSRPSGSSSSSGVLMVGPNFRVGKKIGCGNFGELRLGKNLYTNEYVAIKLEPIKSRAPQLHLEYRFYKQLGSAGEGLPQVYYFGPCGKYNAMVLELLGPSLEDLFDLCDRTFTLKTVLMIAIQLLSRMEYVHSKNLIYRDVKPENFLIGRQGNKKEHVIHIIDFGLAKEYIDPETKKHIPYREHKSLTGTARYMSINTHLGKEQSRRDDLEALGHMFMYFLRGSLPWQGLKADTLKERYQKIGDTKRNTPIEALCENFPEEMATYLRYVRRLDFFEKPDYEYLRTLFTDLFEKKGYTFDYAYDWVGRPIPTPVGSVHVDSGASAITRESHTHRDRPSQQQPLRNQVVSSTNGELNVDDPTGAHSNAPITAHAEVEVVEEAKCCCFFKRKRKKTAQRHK", "assay": "Inhibition of wild-type human partial length CSNK1G1 (T15 to S353 residues) expressed in bacterial expression system at 1 uM by Kinomescan method", "method_in_brief": "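Binding-competition screen on the KINOMEscan platform, run by the provider, with the test compound at 1 μM. Readout is percent of control: (test signal − positive control signal)/(negative control signal − positive control signal) × 100. The DMSO negative control is set as 100% Ctrl and a control compound as 0% Ctrl. Lower values mean stronger hits.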"}}, "note": "Calls of active or inactive are those of the source. No cut-off for these calls is given here."}
{"smiles": "O=C(Nc1ccc2[nH]nc(-c3ccc4[nH]ccc4c3)c2c1)c1c(Cl)cccc1Cl", "values": [{"measurement": "inhibition", "setting": "Toll-like receptor 4", "result": "Active"}, {"measurement": "inhibition", "setting": "[1]", "result": "inactive"}, {"measurement": "inhibition", "setting": "[2]", "result": "inactive"}]}
